High-throughput results deposited in PubChem BioAssay by several laboratories.
MT stabilize HCS – microtubule stabilizers in HeLa cells; HeLa tubulin immunostaining HCS, 24 h; share of cells brighter than vehicle mean+2SD; % tubulin-high responders, % at 10 µM; hit rate 0.83% among 200,000;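 active means plate Z-score above 3 for both tubulin-high and condensed-nucleus cell shares, with cell loss under 80%, at 10 µM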;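 further: anti alpha tubulin signal scored within the nucleus-defined area of each cell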
NPY-Y1 PAM-ag – human NPY-Y1 potentiation or agonism, primary screen; P25929; hit rate 0.37% among 220,000; NPY-Y1 expressing cells, potentiator/agonist activation; activation, % at 3.6 µM; in the data active means activation above about 33%, passing the limit was not always enough;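 further: cells stimulated with NPY at EC10 then isoproterenol at EC100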
Target sequence (P25929 whole entry, looked up): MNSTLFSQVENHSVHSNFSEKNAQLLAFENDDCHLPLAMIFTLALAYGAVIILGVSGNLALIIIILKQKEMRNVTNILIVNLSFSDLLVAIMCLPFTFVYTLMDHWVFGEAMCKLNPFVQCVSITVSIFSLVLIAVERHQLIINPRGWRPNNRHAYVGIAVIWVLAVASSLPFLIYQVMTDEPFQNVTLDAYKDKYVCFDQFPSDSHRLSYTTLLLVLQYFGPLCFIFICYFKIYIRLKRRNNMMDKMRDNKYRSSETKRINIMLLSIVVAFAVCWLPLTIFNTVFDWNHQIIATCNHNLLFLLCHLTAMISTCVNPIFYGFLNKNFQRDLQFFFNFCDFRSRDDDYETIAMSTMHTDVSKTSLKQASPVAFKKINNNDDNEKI
NPY-Y1 antag – NPY-Y1 (human) receptor antagonism; HEK293-CNG Y1 cells, membrane potential fluorescence; NPY at EC95, then isoproterenol; hit rate 1% among 200,000; AID 1040; P25929; inhibition, % at 3.6 µM;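 active means inhibition above the campaign mean inhibition of all tested compounds plus 3 SD, cut at about 20% in these data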
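Assay system: HEK293 cells with Y1 receptor plus CNG channel | Probe or stimulus: NPY (25 nM), isoproterenol (1 µM), Ro 20-1724 (25 µM) | Timing: Compound incubation 1 h at room temperature, readout 45 min post-stimulation | Measured by: Membrane-potential fluorescent dye readout | Benchmarks: High control isoproterenol alone, low control NPY with isoproterenol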
b-catenin transl – beta-catenin nuclear translocation modulation. nuclear translocation activity, % at 5 µM. HeLa beta-catenin nuclear translocation, immunofluorescence imaging. hit rate 0.3% among 190,000. AID 1665;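 active means nuclear translocation activity above 50% at 5 µM, with a well cell count of 50 or more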;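 further: per-cell ratio of nuclear to cytoplasmic median beta-catenin stain intensity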
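Test system: human HeLa cell line; Doses: 5 µM primary, 0.02–20 µM confirmation; Incubation: 24 h compound exposure, 37°C; Detection: beta-catenin immunofluorescence imaging with DAPI; Read-out: beta-catenin nuclear/cytoplasmic ratio, % activation.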
NPY Y2 blocker – NPY-Y2 (human) receptor antagonism; NPY-Y2 expressing cells, antagonist mode; P49146; hit rate 0.99% among 140,000; inhibition, % at 2.7 µM; AID 793; in the data active means inhibition above about 17%
Target sequence (P49146 whole entry, looked up): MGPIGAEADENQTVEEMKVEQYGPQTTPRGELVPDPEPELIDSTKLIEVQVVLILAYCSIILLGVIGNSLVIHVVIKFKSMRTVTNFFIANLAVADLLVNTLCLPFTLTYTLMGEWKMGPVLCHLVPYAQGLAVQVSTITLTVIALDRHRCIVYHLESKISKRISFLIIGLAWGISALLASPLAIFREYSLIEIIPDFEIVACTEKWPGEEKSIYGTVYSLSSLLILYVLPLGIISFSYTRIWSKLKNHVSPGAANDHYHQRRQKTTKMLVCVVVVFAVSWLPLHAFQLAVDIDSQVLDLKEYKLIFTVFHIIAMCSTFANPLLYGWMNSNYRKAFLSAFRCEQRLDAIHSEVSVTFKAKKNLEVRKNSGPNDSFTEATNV
NPY-Y2 PAM-ag – potentiators or agonists of human neuropeptide Y receptor Y2; hit rate 0.45% among 220,000; P49146; cells expressing NPY-Y2, potentiator/agonist read-out; activation, % at 3.6 µM; in the data active means activation above about 27%;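 further: cells stimulated with NPY near EC25 plus isoproterenol at EC100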
Each line names hits and unclear results; the compound was inactive in the other large screens. Sampled rows, rich in hits. Any-hit rate of the full collection: about 2.6%.

COCCNC(=S)N1CCN(Cc2cccc(OC)c2)CC1	none (no result: NPY Y2 blocker)
COc1ccc(C[C@H]2CN3C(=NC[C@H]3Cc3ccccc3)N2CCNC(=O)c2ccc(C)c(Br)c2)cc1	b-catenin transl 63 (no result: MT stabilize HCS, NPY-Y1 PAM-ag, NPY-Y1 antag, NPY Y2 blocker, NPY-Y2 PAM-ag)
CCOc1ccc(S(=O)(=O)N(C(=O)c2ccco2)c2cc3sc(=O)oc3c3ccccc23)cc1	MT stabilize HCS 19.1
CCc1ccccc1NC(=O)CN1C(=O)C2CCCN2c2ncc(Cl)cc21 (centres undefined)	NPY-Y1 antag 32.6, NPY Y2 blocker 23.2
COc1cc(C2C(C#N)=C(N)Oc3cc(N)ccc32)cc(OC)c1OC (centres undefined)	MT stabilize HCS 18, b-catenin transl 71
CCOC(=O)CSc1nc2ccc(NC(C)=O)cc2s1	NPY-Y1 PAM-ag 71.6, NPY-Y2 PAM-ag 58.5
O=C(C1CCN(CC2CC=CCC2)CC1)N(CCc1ccccc1)Cc1ccccc1 (centres undefined)	NPY-Y1 antag 23.5, NPY Y2 blocker 18.1 (no result: b-catenin transl)
COc1ccccc1-c1noc(-c2ccccc2C(=O)Nc2ccccc2)n1	NPY-Y1 antag 22.6, NPY Y2 blocker 23.6
Cc1ccc(C2=NNC(C(O)C(O)C(O)C(O)CO)S2)cc1 (centres undefined)	MT stabilize HCS 41.8
COc1ccccc1OCc1nc(C#N)c(N2CCCC2)o1	none (no result: NPY Y2 blocker)
CC1=C(C(=O)OCc2ccc3c(c2)OCO3)C(c2ccc(Cl)cc2)NC(=O)N1 (centres undefined)	MT stabilize HCS 16
CCCC1=Nc2cc(C(=O)NCCCOCC)ccc2Sc2ccccc21	b-catenin transl 105
CCCNc1nc(-c2ccccc2)c(C(=O)OCC)cc1C#N	MT stabilize HCS 27
CC1(C)Cc2cccc(OCC(O)CNCc3ccccn3)c2O1 (centres undefined)	NPY-Y1 PAM-ag 80, NPY-Y2 PAM-ag 66
O=C(N/N=C/c1ccc(Cl)cc1)c1n[nH]c2c1CCCC2	b-catenin transl 100 (no result: MT stabilize HCS, NPY-Y1 antag, NPY Y2 blocker)
CCOc1ccc(Br)cc1/C(C)=N\NC1=NCCN1	MT stabilize HCS 34.6, b-catenin transl 81.5
COc1ccc(Cc2nnc(NC(=O)C(C)(C)C)s2)cc1	none (no result: NPY Y2 blocker)
CCOc1ccc(CC(C(N)=O)C(N)=O)cc1CN(C)C	none
COc1ccc(S(=O)(=O)N2CCN(CCO)CC2)cc1-c1nnc2c3ccccc3c(C)nn12	none
Cc1nc2c3cc(Cl)ccc3n(CCN3CCCCC3)c2s1	MT stabilize HCS 24, NPY-Y1 antag 25, b-catenin transl 97, NPY Y2 blocker 33
CO/N=C/C(=N\Nc1ccc(OC)cc1)C(=O)c1ccc(OC)cc1	MT stabilize HCS 53.5 (no result: b-catenin transl)
COc1cccc(-c2[nH]nc3c2C(c2ccc(C)o2)C(C#N)=C(N)O3)c1 (centres undefined)	NPY-Y1 antag 28.5, NPY Y2 blocker 21.1
Cc1nc(NC(=O)c2ccc(Cl)cc2)sc1-c1csc(Nc2cccc(F)c2)n1	MT stabilize HCS 39.9
COC(=O)c1c(NC(=O)c2c(C)noc2C)sc2c1CCCCCC2	none
Cc1ccc2c(c1)c1c(n2CC(O)CNC2CCCCC2)CCCC1 (centres undefined)	MT stabilize HCS 36 (no result: NPY Y2 blocker)
O=[N+]([O-])c1ccc(Cl)c(S(=O)(=O)/N=C(/c2ccccc2)N2CCOCC2)c1	none (no result: NPY Y2 blocker)
CC1(C)Cc2c(cnn2-c2ccccc2)C(=O)/C1=N\NC(=O)c1ccccc1N	none (no result: b-catenin transl)
OC(CNCc1ccc(-c2ccccc2)cc1)c1ccccc1 (centres undefined)	b-catenin transl 67.9 (no result: NPY Y2 blocker)
CCc1ccc(N/C(N)=N/c2nc(CSc3ccccn3)cc(=O)[nH]2)cc1	MT stabilize HCS 17 (no result: NPY Y2 blocker)
CCOc1ccc(/C(C)=N/NC(=O)C(OC)c2ccccc2)cc1 (centres undefined)	MT stabilize HCS 10.1 (no result: NPY Y2 blocker)
O=S(Cc1ccc(Cl)cc1)CC(O)(c1ccccc1)c1ccccc1 (centres undefined)	MT stabilize HCS 33
Cc1ccc2nc(-c3ccc4c(c3)OCCO4)cn2c1	b-catenin transl 56 (no result: MT stabilize HCS, NPY-Y1 antag, NPY Y2 blocker)
Cc1cc(-c2nnc3n2N=C(c2ccc(-c4ccccc4)cc2)CS3)n[nH]1	none
CCCc1nc2ccccc2c(C(=O)OC(C)C(=O)NCc2ccc3c(c2)OCO3)c1CC (centres undefined)	NPY-Y1 antag 25, NPY Y2 blocker 19
COc1ccc(-c2noc(CSc3nc4ccccc4c(=O)n3-c3ccccc3)n2)cc1	none (no result: b-catenin transl)
c1ccc(CCCCNCC2COc3ccccc3O2)cc1 (centres undefined)	NPY-Y1 antag 20 (no result: NPY Y2 blocker)
CCCC(=O)Nc1nc2ccc(NC(=O)c3ccccc3F)cc2s1	MT stabilize HCS 34.1 (no result: NPY Y2 blocker)
Cc1cc(NC(=O)CS(=O)(=O)Cc2ccccc2)no1	none (no result: NPY Y2 blocker)
COc1cc(S(=O)(=O)Nc2cccc(C)c2)ccc1N=Cc1c(C)[nH]n(-c2ccccc2)c1=O	MT stabilize HCS 18
CCN(CC)S(=O)(=O)c1ccc(Cl)c(C(=O)Nc2cc(C)nn2-c2ccccc2C(F)(F)F)c1	none
NC1=NC(=O)/C(=C/c2cn(Cc3ccccc3)c3ccccc23)S1	none
Cc1cccc(N2CCN(C(=O)N3CCOCC3)CC2)c1C	MT stabilize HCS 35.8 (no result: NPY Y2 blocker)
O=C(NCC1CCCO1)c1onc(CSc2ccc(F)c(F)c2)c1C(=O)O (centres undefined)	none
O=C(Nc1ccc(C(=O)N2CCOCC2)cc1)Nc1cccc2ccccc12	none (no result: NPY Y2 blocker)
Cc1ccccc1Cc1c(C)nc2nc(SCC(=O)NCc3ccco3)nn2c1C	none
CCOC(=O)c1c(NC(=O)C2C3CCC(O3)C2C(=O)O)sc(C)c1-c1ccc(F)cc1 (centres undefined)	none (no result: b-catenin transl)
COc1ccccc1OCC(O)CNCc1ccc2c(c1)OCO2 (centres undefined)	NPY-Y1 PAM-ag 78.8, NPY-Y2 PAM-ag 48.0 (no result: MT stabilize HCS, NPY-Y1 antag, NPY Y2 blocker)
CNc1nc(C23CC4CC(CC(C4)C2)C3)cs1	none (no result: NPY Y2 blocker)
Cc1ccc(NC2=NC3(CCCC3)N=C(N)N2)c(C)c1	MT stabilize HCS 25 (no result: NPY Y2 blocker)
CCOC(=O)c1c(NC(=O)CN2C(=O)NC(C)(c3ccccc3)C2=O)sc(C)c1C (centres undefined)	MT stabilize HCS 13, b-catenin transl 62
N#Cc1c(SCC(N)=O)nc2c(c1-c1ccc(OCc3ccccc3)cc1)CCCC2	none (no result: b-catenin transl)
CC(C)c1ccc(C(N)=S)cc1	none (no result: NPY Y2 blocker)
CC(=O)c1sccc1NC(=O)c1ccccc1C(=O)O	none (no result: MT stabilize HCS, NPY-Y1 antag, NPY Y2 blocker)
O=C(Cc1csc(Nc2nc(=S)[nH]c3ccccc23)n1)N1CCN(c2cccc(Cl)c2)CC1	none (no result: NPY Y2 blocker)
CCCCC(c1nnnn1C1CCCC1)N1CCN(C2CCCCC2)CC1 (centres undefined)	NPY-Y1 antag 37, NPY Y2 blocker 26
COc1ccccc1OCCCn1c(=O)oc2ccc(C)cc21	none
CC(C)CC(=O)OCc1cn(-c2ccccc2)nn1	none
COc1ccccc1NC(=S)N(Cc1ccco1)Cc1cc2cc(C)ccc2[nH]c1=O	MT stabilize HCS 33
CN(C)c1ccc(/C=N/NC(=O)COc2ccccc2)cc1	none (no result: NPY Y2 blocker)
